System: MS2 coat protein
Test: apparent Kd, MS2 coat protein; higher = weaker binding; RNA-MaP array; FMN 200 µM where present
Procedure, shortened: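 Two titrations, one without ligand and one with constant ligand, were run with SNAP-549-labelled MS2 coat protein from 0.7 or 1.5 nM, doubling to 3 µM. The targets were designs transcribed by stalled E. coli RNA polymerase on Illumina sequencing-chip clusters, in 100 mM Tris-HCl pH 7.5, 80 mM KCl, 4 mM MgCl2, BSA, DTT, yeast tRNA and Tween-20. The apparent Kd is the median of filtered per-cluster binding-curve fits, with green signal normalised to red-channel RNA signal and control-cluster median Fmax.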

[1] = designed as: ON switch for flavin mononucleotide, no ligand
[2] = ligand present: flavin mononucleotide, designed as: ON switch for flavin mononucleotide
[3] = designed as: OFF switch for flavin mononucleotide, no ligand
[4] = ligand present: flavin mononucleotide, designed as: OFF switch for flavin mononucleotide

Row | Sequence | apparent Kd [1] | apparent Kd [2] | apparent Kd [3] | apparent Kd [4]
1 | GUAGCUAUCGGAGGAUAUUCAUACCGGAAACGGACAUGAGGAUCACCCAUGUGUCGAAAGCCUUGGGAGAAGGUCGAUAGCUAC | 260 nM | 87.4 nM | – | –
2 | GUAGCUCCUGACAUGAGGAUCACCCAUGUUCAAUUAUUAAAUCAGGAUAUCGGCUAGAAACUAGCCGAGAAGGGAUAUGCUACU | 5.13 nM | 5.97 nM | – | –
3 | GUAGUGUAUGUAGGAUAUGCGAAGCAAAGCUUCGCAGAAGGACAUGAGGAUCACCCAUGUAUUGCAGCCUGCAAUCAGGCUGCU | – | – | 42.2 nM | 184 nM
4 | GUAGUGUAUGUAGGAUAUGUGAAGGAAACCUUUACAGAAGGACAUGAGGAUCACCCAUGUAUUACAGUCAGCAAUCUGACUGUU | – | – | 28.4 nM | 107 nM
5 | GUAGUGUGAGGAUAUGAUUAAUAGAAGGGAAUGCGACUGCAUCAGAAGGCACAUGAGGAUCACCCAUGUAUGAA | – | – | 19.5 nM | 29.2 nM
6 | GUAUAUAGUGUGAGGAUAUGCUGGUCCUUGGAUCAGCAGAAGGCACAUGAGGAUCACCCAUGUAGUUUAUUAUG | – | – | 19.7 nM | 78 nM
7 | GUAUAUAGUGUGAGGAUAUGCUGGUCCUUGGAUCAGCAGAAGGCACAUGAGGAUCACCCAUGUAGUUUAUUUUA | – | – | 30.6 nM | 89.4 nM
8 | GUAUGUAAGGAGAAGGGCUACUGGUUGAAACCUGCGGCCUCUGGAACAUGAGGAUCACCCAUGUAGCAGGAUAUCCUUGCGUGA | – | – | 222 nM | 22.9 nM
9 | GUAUUAAAGAUCCAUUUAUACAACAUGAGGAUCACCCAUGUGCAGGAUAUCGUGUGUUUUAUAUUCGAGAAGGGCAAAUUCAUU | – | – | 50.7 nM | 105 nM
10 | GUAUUUAGAUAAGGAUAUAAGUCUAGGACAUGAGGAUCACCCAUGUGUGUCUUAGAAGGUAUUUGGGUAAUACUGUUACAGUAA | 150 nM | 99.5 nM | – | –
11 | GUCAGCUAGUGAGGAUAUACAACACUGCUUCGGCAGUGUAUUAAGAUCACAUGAGGAUCACCCAUGUAGAAGGCACGAGCUGAU | – | – | 13.8 nM | 273 nM
12 | GUCAGCUCGUGAGGAUAUACAACACUGCUUCGCCAGUGUAUUAAGAUCACAUGAGGAUCACCCAUGUAGAAGGCACGAGCUGAU | – | – | 14.4 nM | 216 nM
13 | GUCAGCUCGUGAGGAUAUACAACACUGCUUCGGCAGGGUAUUAAGAUCACAUGAGGAUCACCCAUGUAGAAGGCACGAGCUGAU | – | – | 12.7 nM | 173 nM
14 | GUCAGCUCGUGAGGAUAUACAACACUGCUUCGGCAGUGUAUUAAGAUCACAUGAGGAUCACCCAUGUAGAAGGCACUAGCUGAU | – | – | 13.9 nM | 256 nM
15 | GUCAGCUCGUGAGGAUAUACAACACUGCUUCGGCAGUGUAUUAAGAUGACAUGAGGAUCACCCAUGUAGAAGGCACGAGCUGAU | – | – | 5.78 nM | 21 nM
16 | GUCAGCUCGUGAGGAUAUACAACACUGUUUCGGCAGUGUAUUAAGAUCACAUGAGGAUCACCCAUGUAGAAGGCACGAGCUGAU | – | – | 13.7 nM | 262 nM
17 | GUCAGCUCGUGAGGAUAUACAACCCUGCUUCGGCAGUGUAUUAAGAUCACAUGAGGAUCACCCAUGUAGAAGGCACGAGCUGAU | – | – | 10.3 nM | 146 nM
18 | GUCAGCUCGUGAGGAUAUACAAGACUGCUUCGGCAGUGUAUUAAGAUCACAUGAGGAUCACCCAUGUAGAAGGCACGAGCUGAU | – | – | 8.12 nM | 79.6 nM
19 | GUCAGCUCGUGAGGAUAUACAUGUGCUGGAGACAGCACUAUUAAGAUCACAUGAGGAUCACCCAUGUAGAAGGCACGAGCUGAU | – | – | 50.4 nM | 620 nM
20 | GUCAGCUCGUGAGGAUAUAUAACACUGCUUCGGCAGUGUAUUAAGAUCACAUGAGGAUCACCCAUGUAGAAGGCACGAGCUGAU | – | – | 5.04 nM | 8.94 nM
21 | GUCAGGUCGUGAGGAUAUACAACACUGCUUCGGCAGUGUAUUAAGAUCACAUGAGGAUCACCCAUGUAGAAGGCACGAGCUGAU | – | – | 14.1 nM | 210 nM
22 | GUCAGUUCGUGAGGAUAUACAACACUGCUUCGGCAGUGUAUUAAGAUCACAUGAGGAUCACCCAUGUAGAAGGCACGAGCUGAU | – | – | 14 nM | 269 nM
23 | GUCAUACAUGAGGAUCACCCAUGUGAGGAUAUGAGUGGUGCUGAUAGGUCGGCACCACUCAGAAGGCGCAUGAU | – | – | 77.1 nM | 293 nM

From the EternaBench riboswitch data
